This note sets out measurements from ChEMBL document CHEMBL4680349, “Design, synthesis and evaluation of 1-benzyl-1H-imidazole-5-carboxamide derivatives as potent TGR5 agonists” (Bioorg Med Chem, 2021).

For data set [1], the target named is T1, G-protein coupled bile acid receptor 1 (Homo sapiens) (UniProt Q8TDU6).
T1 sequence (whole entry): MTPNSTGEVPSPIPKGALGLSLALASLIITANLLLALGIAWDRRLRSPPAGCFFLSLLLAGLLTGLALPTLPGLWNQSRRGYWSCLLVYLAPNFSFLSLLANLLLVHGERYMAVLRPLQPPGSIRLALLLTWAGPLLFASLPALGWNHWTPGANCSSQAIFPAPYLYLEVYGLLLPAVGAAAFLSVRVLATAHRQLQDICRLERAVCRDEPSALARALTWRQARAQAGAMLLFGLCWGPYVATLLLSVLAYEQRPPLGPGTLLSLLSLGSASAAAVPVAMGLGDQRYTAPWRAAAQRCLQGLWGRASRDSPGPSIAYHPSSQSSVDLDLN
Briefly: Agonist activity at human TGR5 transfected in HEK293T cells assessed intracellular cAMP level at 10 uM by HTRF assay. It is filed as functional, cell-based. Summed up:
(§1)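 HEK293T stable line made by lentiviral transfection with drug selection. cAMP measured by HTRF cAMP dynamic 2 kit. Compounds from 10 mM DMSO stocks. 10 μM LCA defined as 100% and 0.1% DMSO as 0% hTGR5 activation. Mean of three independent experiments.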

Data set [2] concerns the target T1, G-protein coupled bile acid receptor 1 (Homo sapiens). The experiment in a line: Agonist activity at human TGR5 transfected in HEK293T cells assessed intracellular cAMP level at 40 uM by HTRF assay. It is filed as functional, cell-based. The note with it: filed as agonist. In a few lines: as §1
Data set [3] has as its target T2, G-protein coupled bile acid receptor 1 (Homo sapiens, UniProt Q8TDU6).
T2 sequence (Q8TDU6 whole entry): T1 sequence (whole entry)
The experiment in a line: Agonist activity at human TGR5 transfected in HEK293T cells assessed intracellular cAMP level by HTRF assay. The format is functional, cell-based.

For data set [4], the target named is T3, G-protein coupled bile acid receptor 1 (Mus musculus, UniProt Q80SS6).
T3 sequence (Q80SS6 whole entry): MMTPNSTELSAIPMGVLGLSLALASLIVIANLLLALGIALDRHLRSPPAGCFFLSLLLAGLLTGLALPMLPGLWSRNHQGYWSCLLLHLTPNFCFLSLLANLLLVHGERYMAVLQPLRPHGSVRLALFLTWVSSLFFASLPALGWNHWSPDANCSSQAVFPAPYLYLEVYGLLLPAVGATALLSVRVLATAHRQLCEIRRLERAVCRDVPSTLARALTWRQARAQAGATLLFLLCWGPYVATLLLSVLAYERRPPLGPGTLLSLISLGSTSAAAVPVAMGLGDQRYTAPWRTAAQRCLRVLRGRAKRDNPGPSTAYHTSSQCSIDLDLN
The experiment in a line: Agonist activity at mouse TGR5 transfected in HEK293T cells assessed intracellular cAMP level by HTRF assay. It is filed as functional, cell-based. Summed up:
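Run by the same cAMP HTRF method used for human TGR5, with compounds from 10 mM DMSO stocks. EC50 given as mean ± SEM of three independent experiments.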
For orientation: Cyclic AMP is a second messenger, typically raised through Gs and lowered through Gi signalling.

Data set [5] has as its target T4, Bile acid receptor (Homo sapiens) (UniProt Q96RI1).
T4 sequence (whole entry): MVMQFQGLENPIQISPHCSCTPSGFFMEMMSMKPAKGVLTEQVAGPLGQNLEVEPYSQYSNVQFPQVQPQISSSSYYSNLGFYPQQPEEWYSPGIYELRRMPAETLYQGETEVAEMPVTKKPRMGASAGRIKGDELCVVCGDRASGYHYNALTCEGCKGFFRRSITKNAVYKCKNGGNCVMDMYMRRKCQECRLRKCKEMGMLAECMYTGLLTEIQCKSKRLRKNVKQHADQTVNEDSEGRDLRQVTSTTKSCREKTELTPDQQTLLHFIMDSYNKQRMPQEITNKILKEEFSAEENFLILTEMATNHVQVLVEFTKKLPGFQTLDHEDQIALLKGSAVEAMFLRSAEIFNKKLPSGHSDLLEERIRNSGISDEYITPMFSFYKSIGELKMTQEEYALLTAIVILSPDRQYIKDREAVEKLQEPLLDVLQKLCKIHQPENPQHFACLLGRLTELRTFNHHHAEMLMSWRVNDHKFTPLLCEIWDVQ
The experiment in a line: Agonist activity at GST-tagged human FXR-LBD using biotinylated SRC-1 peptide as substrate at 10 uM by HTRF assay. Summed up: (§2)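 Reaction mix in HTRF buffer (50 mM Hepes pH 7.0, 125 mM KF, 0.125% CHAPS, 0.05% dry milk): 10 nM GST-FXRα LBD, 100 nM biotin-SRC1, 0.83 nM Eu-anti-GST, 41.75 nM streptavidin-XL665. Incubated at room temperature, read as (665/620 nm)×10,000. 50 μM CDCA defined as 100% and 0.1% DMSO as 0% activation.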
For orientation: Time-resolved FRET reads energy transfer from a long-lived donor to a nearby acceptor.

Data set [6] deals with T4, Bile acid receptor (Homo sapiens). The experiment in a line: Agonist activity at GST-tagged human FXR-LBD using biotinylated SRC-1 peptide as substrate at 50 uM by HTRF assay. In a few lines: as §2
Data set [7] has as its system Mus musculus. Briefly: Antidiabetic activity against in C57BL/6J mouse assessed reduction in glucose AUC at 30 mg/kg, po pretreated for 60 mins followed by 2 g/kg glucose orally administered measured upto 120 mins by OGTT method relative to control. It is filed as functional. Further details: scale not given: the % may be the effect or the level left. Particulars: time min <=180.

Data set [8] in a line: Stability of the compound in human plasma assessed as parent compound remaining measured after 120 mins. The format is ADME, cell-free. The note with it: read-out: Stabilty.
Data set [9] has as its target T4, Bile acid receptor (Homo sapiens). Briefly: Agonist activity at GST-tagged human FXR-LBD using biotinylated SRC-1 peptide as substrate at 20 uM by HTRF assay. Summed up: as §2
The next data set relates to A549. Briefly: Cytotoxicity against human A549 cells assessed as reduction in cell viability incubated for 24 hrs by CCK8 assay. The format is functional, cell-based. The note with it: A549, 24 h. Summed up:
(§3)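 Cells exposed to compounds for 24 h, then viability read by CCK8 assay to give IC50.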
(Formazan colour is commonly taken as a measure of viable cells.)

Data set [10] in a line: Stability of the compound in human plasma assessed as parent compound remaining measured after 60 mins. It is filed as ADME, cell-free. Particulars: read-out: Stabilty.
Another data set concerns HeLa. Briefly: Cytotoxicity against human HeLa cells assessed as reduction in cell viability incubated for 24 hrs by CCK8 assay. It is filed as functional, cell-based. In a few lines: as §3
The test system of data set [11] is Mus musculus. The experiment in a line: Induction of GLP-1 secretion in TGR5 knock out C57BL/6J mouse assessed as serum GLP-1 level at 30 mg/kg, po followed by 2 g/kg glucose orally administered measured after 5 mins by ELISA relative to control. The format is functional, organism-based. In a few lines:
(§4)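 Eight-week-old WT or TGR5−/− mice fasted overnight, then given vehicle (0.25% CMC) or compound 30 mg/kg orally. Oral glucose 2.0 g/kg 1 h later. Blood taken 5 min after glucose into tubes with DPP IV inhibitor and EDTA. Serum active GLP-1(7–36 amide) measured by ELISA.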

For data set [12], the system named is Mus musculus. Briefly: In vivo agonist activity at TGR5 in wild type C57BL/6J mouse assessed as induction of GLP-1 secretion at 30 mg/kg, po followed by 2 g/kg glucose orally administered measured after 5 mins by ELISA relative to control. The format is functional, organism-based. Summed up: as §4

As usually defined, the EC50 is the concentration that produces a half-maximal response. What is called IC50 is the concentration at which inhibition is half-maximal.

Molecules are shown by their SMILES. Activity calls are given as the source filed them. Bounds are passed on as bounds.

In the case of `C[C@H](c1ccccc1)n1cncc1C(=O)Nc1ccc(Cl)cc1`, the values for the Activity in data set [1] and in data set [2] were 37.7% and 84.1%, respectively.
For `O=C(c1cncn1Cc1ccc(F)cc1F)N1CCN(C2CC2)c2ccccc21`, the EC50 in [3] is 338 nM; in data set [4], greater than 10 µM.
`C[C@H](c1ccccc1)n1cncc1C(=O)N1CCN(c2ccccc2F)CC1`: the EC50 in [3] is 1090 nM. Besides, the values for the Activity in data set [1] (filed as agonist) and in data set [2] were 79.3% and 95.3%, respectively.
For `C[C@H](c1ccccc1)n1cncc1C(=O)N1CCN(C2CC2)c2ccccc21`, in that order: 330 nM, 89.8% and 97.4%.
In the case of `Cc1ccc(N(C)C(=O)c2cncn2[C@H](C)c2ccccc2)cc1`, the results for the Activity in data set [1] (filed as agonist) and in data set [2] were 62.1% and 86.7%, respectively.
For the compound `O=C(c1cncn1Cc1cc(Cl)ccc1Cl)N1CCN(C2CC2)c2ccccc21`, the Activity is 2.3% in [5], 0.31% in data set [6], 13.7% in the data set with Mus musculus [7] and -0.8% in data set [9]. Besides, the figures for the EC50 in data set [3] and in data set [4] were 9.5 nM and 0.832 µM, respectively. Moreover, the remaining at 2 h in data set [8] was 105%. The IC50 in the data set on A549 and in the data set with HeLa was greater than 50 µM throughout. The remaining at 1 h in [10] is 112%.
In turn, `C[C@H](c1ccccc1)n1cncc1C(=O)N(C)c1ccc(F)cc1` returned an EC50 in data set [3] of 1050 nM. Further, the Activity in data set [1] (filed as agonist) was 70.9%; in [2], 85.4%.
Turning to `O=C(c1cncn1Cc1ccc(F)cc1)N1CCN(C2CC2)c2ccccc21`, the EC50 in data set [3] is 568 nM; in data set [4] it was greater than 10 µM.
With `C[C@H](c1ccccc1)n1cncc1C(=O)Nc1cccc(F)c1`, the Activity in [1] amounted to 20.1%; in [2], 56.2%.
With `O=C(c1cncn1Cc1ccccc1Cl)N1CCN(C2CC2)c2ccccc21`, the EC50 in [3] came out at 118 nM; in data set [4], 3.69 µM.
In the case of `COc1ccccc1N1CCN(C(=O)c2cncn2[C@H](C)c2ccccc2)CC1`, the Activity in data set [1] was found to be 17.4%; in [2], 49.2%.
Take `O=C(c1cncn1Cc1ccc(Cl)cc1Cl)N1CCN(C2CC2)c2ccccc21`: the Activity in [5] was 1.1%; in data set [6] it was -1.1%; in the data set with Mus musculus [7], 15.8%; in [9], 1.6%. In addition, the EC50 in [3] was determined as 6.8 nM; in data set [4] it was 0.611 µM. In the data set on Mus musculus [11], the outcome was inactive. Further, the remaining at 2 h in data set [8] stood at 104%. In addition, the IC50 in the data set with A549 and in the data set with HeLa was greater than 50 µM throughout. In data set [10], the remaining at 1 h was 107%. For the same compound, in the data set with Mus musculus [12], the result was Active.
Turning to `C[C@H](c1ccccc1)n1cncc1C(=O)N(C)c1ccc(Cl)cc1`, the Activity in data set [1] (filed as agonist) was 63.1%; in data set [2], 71.9%.
`C[C@H](c1ccccc1)n1cncc1C(=O)Nc1ccc(F)cc1`: the Activity was 51.3% in data set [1] (filed as agonist) and 85.2% in [2].
In the same order, the values of `C[C@H](c1ccccc1)n1cncc1C(=O)N1CCOc2ccccc21` are 54.1% and 74.5%.
Regarding `Cc1ccc(NC(=O)c2cncn2[C@H](C)c2ccccc2)cc1`, the Activity in data set [1] was 20.2%; in data set [2], 63.3%.
For `C[C@H](c1ccccc1)n1cncc1C(=O)N1CCN(c2ccccc2)CC1`, the results for the Activity in data set [1] (filed as agonist) and in [2] were 41.7% and 81.6%, respectively.
For the compound `C[C@H](c1ccccc1)n1cncc1C(=O)Nc1ccccc1F`, the Activity in data set [1] was 16.5%; in [2], 48.4%.
For `O=C(c1cncn1Cc1ccccc1)N1CCN(C2CC2)c2ccccc21`, the figures for the EC50 in data set [3] and in [4] were 1750 nM and 3.5 µM, respectively.
For `C[C@H](c1ccccc1)n1cncc1C(=O)N1CCCc2ccccc21`, the results for the Activity in data set [1] (filed as agonist) and in [2] were 48.3% and 77.1%, respectively.
As for `COc1ccc(NC(=O)c2cncn2[C@H](C)c2ccccc2)cc1`, the Activity in [1] was found to be 25.3%; in data set [2] it was 66.5%.
Regarding `COc1ccc(N2CCN(C(=O)c3cncn3[C@H](C)c3ccccc3)CC2)cc1`, the EC50 in data set [3] amounted to 4390 nM. The Activity in data set [1] (filed as agonist) is 79.1%; in data set [2], 89.7%.
